# Apaf1 inhib – inhibitors of human Apaf-1 apoptosome, primary screen, biochemical, DEVD-Rh110 fluorescence, uHTS; Apoptotic protease-activating factor 1 (Homo sapiens), O14727; reconstituted apoptosome caspase-3 activity; inhibition, % at 20 µM; actives 0.71% (n = 330,000); AID 489030, 2010; active = inhibition of at least 40% at 20 µM;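 also: plate controls were DMSO wells for no effect and DEVD-CHO caspase inhibitor wells for full effect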
#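 Material: biochemical Apaf-1 apoptosome reconstitution. Medium: Hepes buffer, pH 7.5. Also added: cytochrome c activation, bis-DEVD rhodamine 110 substrate. Timing: 30 min compound preincubation, 50 min activation, room temperature. Measured by: rhodamine 110 fluorescence at Ex 480/Em 540 nm.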
# XBP1 UPR activ – activators of adaptive XBP1 UPR arm, primary screen, cell-based, CHO-XBP1 luciferase reporter, luminescence, uHTS | AID 463104, 2010 | IRE1-XBP1 UPR activation; percent of tunicamycin response, DMSO as zero | activation, % at 20 µM | actives 0.33% (n = 330,000);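 active = versus positive control, 20 µM dose yields 30% or more activation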;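 also: 100% = tunicamycin at 10 µg/mL and 0% = DMSO only wells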
#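 Assay system: CHO-XBP1 luciferase reporter cells; Schedule: 6 h treatment, 37 °C; Detection: glow luminescence from Steady-Glo reagent; Benchmarks: high control tunicamycin 10 µg/mL final, low control DMSO vehicle only.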
# CHOP UPR activ – activators of apoptotic CHOP UPR arm, primary screen, cell-based, CHO-CHOP luciferase reporter, luminescence, uHTS | UPR activation; percent of tunicamycin response over DMSO baseline | AID 449763, 2010 | activation, % at 10 µM | actives 0.34% (n = 330,000);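 active = at 10 µM dose, activation of 40% or more, normalized to positive control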;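 also: 100% = tunicamycin at 10 µg/mL and 0% = DMSO alone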
#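 System: CHO-CHOP luciferase reporter cell line | Buffer or medium: F12 medium containing 10% fetal bovine serum | Doses: One dose, 10 µM in 0.5% DMSO | Times: 6 h compound exposure at 37 °C after overnight seeding | Signal: Luciferase luminescence | Read-out: % activation vs tunicamycin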
# Mdm2 MdmX PPI – inhibitors of human Mdm2-MdmX association, primary screen, cell-based, luminescence, split luciferase, SaOS-2, uHTS; inhibition, % at 8 µM; SaOS-2 split-luciferase Mdm2/MdmX complementation; actives 3% (n = 330,000);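 active = inhibition of at least 50% at 8 µM in the primary screen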
# UBC13 polyUb – UBC13 polyubiquitin chain formation inhibitors, primary screen, biochemical, TR-FRET, uHTS | inhibition, % at 20 µM | actives 0.47% (n = 330,000); in the data active = inhibition above about 45%, passing the limit was not always enough
# Target sequence (P61088 whole entry, looked up): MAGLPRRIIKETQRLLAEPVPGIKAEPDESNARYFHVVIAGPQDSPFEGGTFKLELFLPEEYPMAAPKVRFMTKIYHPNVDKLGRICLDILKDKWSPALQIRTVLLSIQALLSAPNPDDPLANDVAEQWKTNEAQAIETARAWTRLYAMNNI
# Mdm2-MdmX conf – Mdm2-MdmX complex disruptors, retested hits, confirmation, luminescence, single concentration; Mdm2-MdmX binding, luminescent assay; shares compounds with Mdm2 MdmX PPI; actives 55% (n = 10,000); inhibition, % at 8 µM; in the data active = inhibition above about 40%
# Full FLuc ctr – full-length luciferase signal inhibition, confirmation, counter-screen for Mdm2/MdmX interaction inhibitor project, cell-based, single concentration, SaOS-2; shares compounds with Mdm2 MdmX PPI; SaOS-2 full-length luciferase counterscreen, luminescence; inhibition, % at 8 µM; actives 77% (n = 6,200);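 active = mean inhibition at 8 µM reaching about 37%, which flags the compound as non-specific, limit read from the data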;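 also: p53-null SaOS-2 cells with luciferase driven by a doxycycline-inducible promoter; compound on cells about two nights before reading with doxycycline added after day one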
# * = called active by the depositor; . = not tested or not shown; ! = a repeat was not active. Only some compounds are listed: those with a hit (about 4.1% of all), similar ones and a draw of the others.
SMILES,Apaf1 inhib,XBP1 UPR activ,CHOP UPR activ,Mdm2 MdmX PPI,UBC13 polyUb,Mdm2-MdmX conf,Full FLuc ctr
CCOc1ccc(S(=O)(=O)N2CCOCC2)cc1NC(=O)CSCc1ccc(C)cc1,20,1,0,52*,-2,56*,54*
O=C(c1ccc(Cn2c(=S)[nH]c3ccc(N4CCOCC4)cc3c2=O)cc1)N1CCC(N2CCCCC2)CC1,-7,3,0,-3,20,.,.
COc1ccc(C(=O)OCC(=O)Nc2ccc([N+](=O)[O-])cc2OC)c(O)c1,-17,7,18,84*,1,8,.
COc1cc(C(=O)ON=C2C3CC4CC(C3)CC2C4)cc(OC)c1OC,4,1,3,95*,4,27,.
Cc1cc(C)n(-c2nc(Nc3ccccc3)nc(-n3nc(C)cc3C)n2)n1,0,-3,0,13,-1,.,.
CN1CCN(CCCNC(=O)c2cc3c(-c4ccc(Cl)cc4)nn(C)c3s2)CC1,43*,-3,-1,68*,46*,31,.
CN1N=C(C(F)(F)F)CC1=O,-4,-4,1,15,-6,.,.
O=C(CNc1cccc2ccccc12)N/N=C/c1ccc([N+](=O)[O-])o1,22,-1,1,51*,-12,20,.
Cc1ccc(NC(=O)c2ccccc2OCc2ccc([N+](=O)[O-])cc2)nc1,2,0,-2,76*,-11,60*,92*
Cc1c(C(=O)OCC(C)C)[nH]c2c1C(=O)CC(c1ccco1)C2 (stereo unspecified),-3,8,3,75*,-9,54*,77*
COc1ccc(CCNC(=O)c2cc3c(=O)n4ccccc4nc3n(C3CCCCC3)c2=N)cc1OC,-1,3,0,58*,2,26,.
N/C(=N\OC(=O)c1ccc(Cl)cc1Cl)c1ccc(Cl)cc1,2,-8,1,53*,3,50*,146*
Cc1ccc(C)c(-c2cc(C(=O)Nc3sc(C)c(C)c3C(N)=O)c3ccccc3n2)c1,4,-1,4,51*,-1,18,.
Cc1nc2sc(C(N)=O)c(N)c2c(C)c1CC(=O)c1ccccc1,0,4,5,58*,1,62*,31
COc1ccc2ccccc2c1-c1sc(Nc2ccccc2)n[n+]1-c1ccc(F)cc1,33,0,2,76*,36,27,.
COc1ccccc1Nc1nccc(N(C)C)c1C#N,1,-5,-1,-5,-1,.,.
Cc1ccc(-c2nc3ccccc3o2)cc1NC(=S)NC(=O)/C=C/c1ccco1,5,1,2,55*,-20,30,.
Cc1nc(Oc2ccccc2)c2ccccc2n1,1,-1,-1,-1,-2,.,.
N#Cc1c(NCCCO)nc(-c2ccccc2)c2c1CCCC2,6,2,-1,16,17,.,.
CNCCCC12CCC(c3ccccc31)c1ccccc12,12,-4,0,59*!,9,33,.
CCOc1ccccc1Nc1cc2n(c(=O)n1)CCc1cc(OC)c(OC)cc1-2,6,14,5,29,-3,.,.
Cc1cccc(CS(=O)(=O)c2nnc([C@H](Cc3ccccc3)NC(=O)OC(C)(C)C)o2)c1,2,-7,29,97*,4,56*,54*
CCC(C)NC(=O)Cc1c(C)c2cc3c(cc2oc1=O)OC(C)(C)CC3 (stereo unspecified),12,-1,3,-36,7,.,.

# High-throughput results as filed in PubChem BioAssay.
